Each block holds one molecule with its values, some of them ahead of it.
How the values were obtained:
Hepatitis C virus [1] = assay: Antiviral activity against HCV 1b infected in human HuH7 cells assessed as total viral RNA level after 48 hrs by RT-qPCR analysis; assay type: functional, organism-based, Hepacivirus hominis, genotype 1b, Huh-7
Summary of the method: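 Huh7/Clone A genotype 1b replicon cells, seeded at 40,000 per well in growth medium without G418, incubated overnight at 37 °C, 5% CO2. Compounds serially diluted in DMSO (final 0.5%), seven concentrations in triplicate, 48 h at 37 °C. Total RNA extracted and replicon RNA quantified by TaqMan RT-qPCR, normalized to untreated cells (100%).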

[2] = Cytotoxicity against human HuH7 cells; assay type: cell-based, Huh-7
[3] = Inhibition of Hepatitis C virus 1b BK NS5B Cdelta21 polymerase by scintillation proximity assay; set-up: species or system Hepatitis C virus (isolate BK)
[4] = system: RNA-directed RNA polymerase (Hepacivirus hominis), O39930 [P495L]; assay: Inhibition of HCV 1b BK NS5B polymerase NNI-1 allosteric site P495L mutant by scintillation proximity assay relative to wild-type; settings: Hepatitis C virus (isolate BK)
Summary of the method: (§1)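 SPA polymerase assay at 22 °C: 50 nM genotype 1b BK NS5B (C-terminal 21-residue deletion), mutant and wild-type, preincubated with inhibitor in pH 7.5 Tris buffer with MgCl2, DTT, KCl, BSA and 5% DMSO. Started with [3H]UTP, 1 µM UTP, biotinylated oligo(rU12) and poly(rA); stopped at 120 min with streptavidin SPA beads, then CsCl, then counted. Fold-change in inhibition over wild-type.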

[5] = system: RNA-directed RNA polymerase (Hepacivirus hominis), O39930 [M423F]; assay: Inhibition of HCV 1b BK NS5B polymerase NNI-2 allosteric site M423F mutant by scintillation proximity assay relative to wild-type; settings: Hepatitis C virus (isolate BK); summary of the method: as §1
Hepatitis C virus [6] = assay: Antiviral activity against HCV 1a infected in human HuH7 cells assessed as total viral RNA level after 48 hrs by RT-qPCR analysis; assay type: functional, organism-based, Hepacivirus hominis; settings: subtype 1a, Huh-7, 48 h
[7] = Hepatitis C virus, genotype 1b, Huh-7, 48 h, read-out: EC50

Sequence of RNA-directed RNA polymerase (Hepacivirus hominis), O39930 [P495L] (O39930 entry or part of it P495L): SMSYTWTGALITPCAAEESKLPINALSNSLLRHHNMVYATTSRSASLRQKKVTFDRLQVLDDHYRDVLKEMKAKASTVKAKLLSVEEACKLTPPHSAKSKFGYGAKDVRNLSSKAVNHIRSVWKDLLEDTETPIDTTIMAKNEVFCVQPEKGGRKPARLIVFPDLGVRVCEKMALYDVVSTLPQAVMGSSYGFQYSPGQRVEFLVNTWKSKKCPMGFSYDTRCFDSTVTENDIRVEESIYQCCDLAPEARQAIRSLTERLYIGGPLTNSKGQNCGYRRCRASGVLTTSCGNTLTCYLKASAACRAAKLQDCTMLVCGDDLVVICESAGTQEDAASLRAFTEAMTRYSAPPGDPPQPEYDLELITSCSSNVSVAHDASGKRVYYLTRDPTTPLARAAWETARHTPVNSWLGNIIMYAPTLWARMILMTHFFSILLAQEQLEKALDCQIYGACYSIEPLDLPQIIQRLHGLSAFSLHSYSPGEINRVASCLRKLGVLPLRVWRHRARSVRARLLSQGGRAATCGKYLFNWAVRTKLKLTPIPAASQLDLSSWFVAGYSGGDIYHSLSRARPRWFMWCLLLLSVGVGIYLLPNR
Sequence of RNA-directed RNA polymerase (Hepacivirus hominis), O39930 [M423F] (O39930 entry or part of it M423F): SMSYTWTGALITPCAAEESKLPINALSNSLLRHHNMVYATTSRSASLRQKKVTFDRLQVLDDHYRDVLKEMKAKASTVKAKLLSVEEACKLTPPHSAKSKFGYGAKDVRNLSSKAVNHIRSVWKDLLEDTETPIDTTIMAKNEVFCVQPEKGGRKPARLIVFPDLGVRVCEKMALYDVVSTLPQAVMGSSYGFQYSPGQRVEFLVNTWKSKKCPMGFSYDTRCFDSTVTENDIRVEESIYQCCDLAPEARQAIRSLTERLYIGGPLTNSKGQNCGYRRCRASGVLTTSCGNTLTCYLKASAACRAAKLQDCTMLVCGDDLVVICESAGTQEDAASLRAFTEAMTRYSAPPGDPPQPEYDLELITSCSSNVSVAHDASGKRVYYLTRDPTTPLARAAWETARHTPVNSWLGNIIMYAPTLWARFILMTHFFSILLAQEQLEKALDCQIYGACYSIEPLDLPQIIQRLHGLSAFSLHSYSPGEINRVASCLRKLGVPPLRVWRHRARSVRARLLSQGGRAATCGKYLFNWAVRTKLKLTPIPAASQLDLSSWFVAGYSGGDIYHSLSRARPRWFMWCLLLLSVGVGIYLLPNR

Structure (SMILES): CN1CCN(c2cc3c(cc2F)c(=O)c(NC(=O)NCc2ccccc2)cn3Cc2ccccc2)CC1
EC50 (Hepatitis C virus [1]; huh-7): Not Active
GI50 ([2]; huh-7): Not Active
IC50 [3]: 26 µM

Structure (SMILES): O=C(OCc1ccc(Cl)cc1)c1cn(Cc2ccc(Cl)cc2)c2cc(N3CCOCC3)c(F)cc2c1=O
EC50 (Hepatitis C virus [1]; [7]): 1.7 µM
GI50 ([2]; HuH7 cells, read-out: GI50): > 12 µM
IC50 [3]: 0.02 µM

Structure (SMILES): COc1cc2c(=O)c(C(=O)c3ccc(C)cc3)cn(Cc3ccc(C(F)(F)F)cc3F)c2cc1OC
EC50 (Hepatitis C virus [1]; [7]): > 12 µM
GI50 ([2]; HuH7 cells, read-out: GI50): > 25 µM
IC50 [3]: 0.41 µM

Structure (SMILES): CN1CCN(c2cc3c(cc2F)c(=O)c(NC(=O)Cc2ccccc2)cn3Cc2ccc(Cl)cc2)CC1
EC50 (Hepatitis C virus [1]; huh-7): Not Active
GI50 ([2]; huh-7): Not Active
IC50 [3]: 4.6 µM

Structure (SMILES): CN1CCN(c2cc3c(cc2F)c(=O)c(NC(=O)NCc2ccc(Cl)cc2)cn3Cc2ccc(Cl)cc2)CC1
EC50 (Hepatitis C virus [1]; huh-7): Not Active
GI50 ([2]; huh-7): Not Active
IC50 [3]: > 150 µM

Structure (SMILES): COc1cc2c(=O)c(C(=O)c3ccc(C)cc3)cn(Cc3ccc(S(N)(=O)=O)cc3)c2cc1OC
EC50 (Hepatitis C virus [1]; [7]): > 50 µM
GI50 ([2]; HuH7 cells, read-out: GI50): > 25 µM
IC50 [3]: 0.85 µM

Structure (SMILES): COc1cc2c(=O)c(C(=O)c3ccc(C)cc3)cn(Cc3ccc(S(C)(=O)=O)cc3)c2cc1OC
EC50 (Hepatitis C virus [1]; [7]): 25.3 µM
GI50 ([2]; HuH7 cells, read-out: GI50): > 50 µM
IC50 [3]: 0.5 µM

Structure (SMILES): COc1cc2c(=O)c(C(=O)c3ccc(C)cc3)cn(Cc3ccc(C(C)C)cc3)c2cc1OC
fold change (FC) [4]: 1
EC50 (Hepatitis C virus [1]; [7]): 11.7 µM
GI50 ([2]; HuH7 cells, read-out: GI50): 15.5 µM
IC50 [3]: 1.15 µM
fold change (FC) [5]: > 200

Structure (SMILES): COc1cc2c(=O)c(C(=O)c3ccc(C)cc3)cn(Cc3ccc(C(C)(C)C)cc3)c2cc1OC
EC50 (Hepatitis C virus [1]; [7]): 9.5 µM
GI50 ([2]; HuH7 cells, read-out: GI50): > 25 µM
IC50 [3]: 0.68 µM

Structure (SMILES): COc1cc2c(=O)c(C(=O)OCc3ccccc3C)cn(Cc3ccc(C(F)(F)F)cc3F)c2cc1OC
EC50 (Hepatitis C virus [1]; [7]): 0.71 µM
GI50 ([2]; HuH7 cells, read-out: GI50): 31 µM
IC50 [3]: 0.015 µM

Structure (SMILES): O=C(NCc1ccc(Cl)cc1)c1cn(Cc2ccc(Cl)cc2)c2cc(N3CCOCC3)c(F)cc2c1=O
EC50 (Hepatitis C virus [1]; huh-7): Not Active
GI50 ([2]; huh-7): Not Active
IC50 [3]: 16 µM

Structure (SMILES): COc1cc2c(=O)c(C(=O)c3ccc(C)cc3)cn(CC3CC3)c2cc1OC
EC50 (Hepatitis C virus [1]; huh-7): Not Active
GI50 ([2]; huh-7): Not Active
IC50 [3]: 120 µM

Structure (SMILES): CN(Cc1ccc(Cl)cc1)C(=O)c1cn(Cc2ccc(Cl)cc2)c2cc(N3CCOCC3)c(F)cc2c1=O
EC50 (Hepatitis C virus [1]; huh-7): Not Active
GI50 ([2]; huh-7): Not Active
IC50 [3]: 330 µM

Structure (SMILES): O=C(OCc1ccc(Cl)cc1)c1cn(Cc2ccc(Cl)cc2)c2cc(N3CCNCC3)c(F)cc2c1=O
EC50 (Hepatitis C virus [1]; [7]): 0.12 µM
EC50 (Hepatitis C virus [6]): 0.41 µM
GI50 ([2]; HuH7 cells, read-out: GI50): 1.1 µM
IC50 [3]: 0.01 µM

Structure (SMILES): CN1CCN(c2cc3c(cc2F)c(=O)c(NC(=O)Cc2ccc(Cl)cc2)cn3Cc2ccccc2)CC1
EC50 (Hepatitis C virus [1]; huh-7): Not Active
GI50 ([2]; huh-7): Not Active
IC50 [3]: 2 µM

Structure (SMILES): COc1cc2c(=O)c(C(=O)c3ccc(C)cc3)cn(CC3CCCCC3)c2cc1OC
EC50 (Hepatitis C virus [1]; [7]): 38 µM
GI50 ([2]; HuH7 cells, read-out: GI50): 22 µM
IC50 [3]: 9 µM

Structure (SMILES): COc1cc2c(=O)c(C(=O)OCc3ccc(C)cc3)cn(Cc3ccc(C(F)(F)F)cc3F)c2cc1OC
EC50 (Hepatitis C virus [1]; [7]): 0.23 µM
GI50 ([2]; HuH7 cells, read-out: GI50): 20 µM
IC50 [3]: 0.008 µM

Structure (SMILES): COc1cc2c(=O)c(C(=O)OCc3cccc(C)c3)cn(Cc3ccc(C(F)(F)F)cc3F)c2cc1OC
EC50 (Hepatitis C virus [1]; [7]): 1.2 µM
GI50 ([2]; HuH7 cells, read-out: GI50): 7.3 µM
IC50 [3]: 0.06 µM

The next lines start with results.

EC50 (Hepatitis C virus [1]; huh-7): Not Active
IC50 [3]: > 150 µM
Structure (SMILES): COc1cc2c(=O)c(S(=O)(=O)CCc3ccc(Cl)cc3)cn(Cc3ccccc3)c2cc1OC
GI50 ([2]; huh-7): Not Active

EC50 (Hepatitis C virus [1]; huh-7): Not Active
IC50 [3]: 2.2 µM
Structure (SMILES): COc1cc2c(=O)c(C(=O)c3ccc(C)cc3)cn(CCCc3ccccc3)c2cc1OC
GI50 ([2]; huh-7): Not Active

EC50 (Hepatitis C virus [1]; huh-7): Not Active
IC50 [3]: 140 µM
Structure (SMILES): COc1cc2c(=O)c(C(=O)c3ccc(C)cc3)cn(Cc3ccc(N)cc3)c2cc1OC
GI50 ([2]; huh-7): Not Active

EC50 (Hepatitis C virus [1]; huh-7): Not Active
IC50 [3]: 100 µM
Structure (SMILES): COc1cc2c(=O)c(COCc3ccc(Cl)cc3)cn(Cc3ccccc3)c2cc1OC
GI50 ([2]; huh-7): Not Active

EC50 (Hepatitis C virus [1]; [7]): 11.7 µM
IC50 [3]: 1.1 µM
Structure (SMILES): COc1cc2c(=O)c(C(=O)c3ccc(C)cc3)cn(Cc3ccc(Cl)cc3)c2cc1OC
GI50 ([2]; HuH7 cells, read-out: GI50): 15.5 µM

EC50 (Hepatitis C virus [1]; [7]): 1.2 µM
IC50 [3]: 0.02 µM
Structure (SMILES): COc1cc2c(=O)c(C(=O)OCc3ccc(Cl)cc3)cn(Cc3ccc(Cl)cc3)c2cc1OC
GI50 ([2]; HuH7 cells, read-out: GI50): 28.3 µM

EC50 (Hepatitis C virus [1]; huh-7): Not Active
IC50 [3]: 1.1 µM
Structure (SMILES): COc1cc2c(=O)c(C(=O)c3ccc(C)cc3)cn(Cc3ccc(Cl)c(Cl)c3)c2cc1OC
GI50 ([2]; huh-7): Not Active

EC50 (Hepatitis C virus [1]; huh-7): Not Active
IC50 [3]: 170 µM
Structure (SMILES): COc1cc2c(=O)c(C(=O)c3ccc(C)cc3)cn(Cc3ccccc3)c2cc1OC
GI50 ([2]; huh-7): Not Active

EC50 (Hepatitis C virus [1]; [7]): > 15 µM
IC50 [3]: 16 µM
Structure (SMILES): CCOC(=O)c1cn(Cc2ccc(Cl)cc2)c2cc(OC)c(OC)cc2c1=O
GI50 ([2]; HuH7 cells, read-out: GI50): > 15 µM

EC50 (Hepatitis C virus [1]; huh-7): Not Active
IC50 [3]: 110 µM
Structure (SMILES): COc1cc2c(=O)c(C(=O)c3ccc(C)cc3)cn(CCc3ccccc3)c2cc1OC
GI50 ([2]; huh-7): Not Active

From ChEMBL document CHEMBL1641602, “Quinolones as HCV NS5B polymerase inhibitors” (Bioorg Med Chem Lett, 2011)
